In ChEMBL document CHEMBL1158358, “Synthesis, antimicrobial and cytotoxic activities of some 5-arylidene-4-thioxo-thiazolidine-2-ones” (Eur J Med Chem, 2009):
Converted amounts (≈) assume the structure as drawn.

Key:
Assay type in all cases: functional
Micrococcus luteus [1] = test: Antimicrobial activity against Micrococcus luteus UFPEDA 06 at 10 ug/disk after 24 hrs by disk diffusion method; settings: UFPEDA 06, 24 h, read-out: IZ
Enterococcus faecalis [2] = test: Antimicrobial activity against multidrug-resistant Enterococcus faecalis H.C. 24962 isolate after 20 hrs by twofold serial dilution technique; settings: H.C. 24962, 20 h
Outline: (§1)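 Twofold serial dilution MIC in agar plates against Gram-positive strains and multidrug-resistant clinical isolates. Inoculum applied was 10⁵ CFU/plate. Plates with culture medium plus DMSO served as negative control. MIC was read after incubation at 35 °C for 20 h.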

Enterococcus faecalis [3] = test: Antimicrobial activity against Enterococcus faecalis UFPEDA 138 after 20 hrs by twofold serial dilution technique; settings: UFPEDA 138, 20 h
Outline: (§2)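 MIC was determined by twofold serial dilution. Bacteria were tested in plates at 10⁵ CFU/plate and read after 20 h. C. albicans was tested in tubes at 10³ CFU/tube and read after 48 h. All incubations were at 35 °C. Medium plus DMSO served as the negative control.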

Staphylococcus aureus [4] = test: Antimicrobial activity against multidrug-resistant Staphylococcus aureus H.C. 20489 isolate after 20 hrs by twofold serial dilution technique; settings: H.C. 20489, 20 h; outline: as §1
Enterococcus faecalis [5] = test: Antimicrobial activity against Enterococcus faecalis UFPEDA 138 at 10 ug/disk after 24 hrs by disk diffusion method; settings: UFPEDA 138, 24 h, read-out: IZ
Staphylococcus aureus [6] = test: Antimicrobial activity against multidrug-resistant Staphylococcus aureus H.C. 20981 isolate after 20 hrs by twofold serial dilution technique; settings: H.C. 20981, 20 h; outline: as §1
Staphylococcus [7] = test: Antimicrobial activity against coagulase-negative Staphylococcus H.A.M. 338 isolate after 20 hrs by twofold serial dilution technique; settings: H.A.M. 338, 20 h; outline: as §2
Enterococcus faecalis [8] = test: Antimicrobial activity against multidrug-resistant Enterococcus faecalis H.C. 21944 isolate after 20 hrs by twofold serial dilution technique; settings: H.C. 21944, 20 h; outline: as §1
Staphylococcus aureus [9] = test: Antimicrobial activity against multidrug-resistant Staphylococcus aureus H.C. 20905 isolate after 20 hrs by twofold serial dilution technique; settings: H.C. 20905, 20 h; outline: as §1
Staphylococcus aureus [10] = test: Antimicrobial activity against Staphylococcus aureus UFPEDA 01 after 20 hrs by twofold serial dilution technique; settings: UFPEDA 01, 20 h; outline: as §1
Staphylococcus aureus [11] = test: Antimicrobial activity against multidrug-resistant Staphylococcus aureus H.C. 21036 isolate after 20 hrs by twofold serial dilution technique; settings: H.C. 21036, 20 h; outline: as §1
Bacillus subtilis [12] = test: Antimicrobial activity against Bacillus subtilis UFPEDA 16 at 10 ug/disk after 24 hrs by disk diffusion method; settings: UFPEDA 16, 24 h, read-out: IZ
[13] = tested on: Mycolicibacterium smegmatis; test: Antimicrobial activity against Mycobacterium smegmatis UFPEDA 71 after 20 hrs by twofold serial dilution technique; settings: UFPEDA 71, 20 h; outline: as §2
Micrococcus luteus [14] = test: Antimicrobial activity against Micrococcus luteus UFPEDA 06 after 20 hrs by twofold serial dilution technique; settings: UFPEDA 06, 20 h; outline: as §2
Staphylococcus [15] = test: Antimicrobial activity against coagulase-negative Staphylococcus H.A.M. 278 isolate after 20 hrs by twofold serial dilution technique; settings: H.A.M. 278, 20 h; outline: as §2
Bacillus subtilis [16] = test: Antimicrobial activity against Bacillus subtilis UFPEDA 16 after 20 hrs by twofold serial dilution technique; settings: UFPEDA 16, 20 h; outline: as §2
Staphylococcus aureus [17] = test: Antimicrobial activity against multidrug-resistant Staphylococcus aureus H.C. 20794 isolate after 20 hrs by twofold serial dilution technique; settings: H.C. 20794, 20 h; outline: as §1
Enterococcus faecalis [18] = test: Antimicrobial activity against multidrug-resistant Enterococcus faecalis H.C. 21752 isolate after 20 hrs by twofold serial dilution technique; settings: H.C. 21752, 20 h; outline: as §1
Escherichia coli [19] = test: Antimicrobial activity against Escherichia coli UFPEDA 224 at 10 ug/disk after 24 hrs by disk diffusion method; settings: UFPEDA 224, 24 h, read-out: IZ
Outline: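 Preliminary screen: 6 mm paper disks bearing the agent placed on agar plates inoculated with a standardized microbial suspension. Negative control was DMSO-only disks. Inhibition zones are means of n = 3; no zone or a mean zone below 7 mm was scored as no sensitivity.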

Enterococcus faecalis [20] = test: Antimicrobial activity against multidrug-resistant Enterococcus faecalis H.C. 24708 isolate after 20 hrs by twofold serial dilution technique; settings: H.C. 24708, 20 h; outline: as §1
Staphylococcus aureus [21] = test: Antimicrobial activity against multidrug-resistant Staphylococcus aureus H.C. 21141 isolate after 20 hrs by twofold serial dilution technique; settings: H.C. 21141, 20 h; outline: as §1
Staphylococcus aureus [22] = test: Antimicrobial activity against Staphylococcus aureus UFPEDA 01 at 10 ug/disk after 24 hrs by disk diffusion method; settings: UFPEDA 01, 24 h, read-out: IZ
Escherichia coli [23] = test: Antimicrobial activity against Escherichia coli UFPEDA 224 at 30 ug/disk after 24 hrs by disk diffusion method; settings: UFPEDA 224, 24 h, read-out: IZ
Pseudomonas aeruginosa = test: Antimicrobial activity against Pseudomonas aeruginosa UFPEDA 39 at 30 ug/disk after 24 hrs by disk diffusion method; settings: UFPEDA 39, 24 h, read-out: IZ
Serratia marcescens = test: Antimicrobial activity against Serratia marcescens UFPEDA 398 at 30 ug/disk after 24 hrs by disk diffusion method; settings: UFPEDA 398, 24 h, read-out: IZ
[24] = tested on: Mycolicibacterium smegmatis; test: Antimicrobial activity against Mycobacterium smegmatis UFPEDA 71 at 30 ug/disk after 24 hrs by disk diffusion method; settings: UFPEDA 71, 24 h, read-out: IZ

Compound `CC1(C)S[C@@H]2[C@H](NC(=O)[C@H](N)c3ccccc3)C(=O)N2[C@H]1C(=O)O` [AMPICILLIN] has a zone of inhibition at 10 µg/disc (Micrococcus luteus [1]) of 45 mm, an MIC (Enterococcus faecalis [2]) of 2 µg/mL (≈ 5.72 µM) and an MIC (Enterococcus faecalis [3]) of 2 µg/mL (≈ 5.72 µM). For the same compound, the MIC (Staphylococcus aureus [4]) was no more than 1 µg/mL, the zone of inhibition at 10 µg/disc (Enterococcus faecalis [5]) was 24 mm and the MIC (Staphylococcus aureus [6]) was 2 µg/mL (≈ 5.72 µM). The MIC (Staphylococcus [7]) was no more than 1 µg/mL, the MIC (Enterococcus faecalis [8]) was no more than 1 µg/mL and the MIC (Staphylococcus aureus [9]) was 64 µg/mL (≈ 183 µM). For the same compound, the MIC (Staphylococcus aureus [10]) was 2 µg/mL (≈ 5.72 µM), the MIC (Staphylococcus aureus [11]) was 32 µg/mL (≈ 91.6 µM) and the zone of inhibition at 10 µg/disc (Bacillus subtilis [12]) was 28 mm. It also gave an MIC [13] of 64 µg/mL (≈ 183 µM), an MIC (Micrococcus luteus [14]) of 2 µg/mL (≈ 5.72 µM) and an MIC (Staphylococcus [15]) of no more than 1 µg/mL. For the same compound, the MIC (Bacillus subtilis [16]) was 2 µg/mL (≈ 5.72 µM), the MIC (Staphylococcus aureus [17]) was 2 µg/mL (≈ 5.72 µM) and the MIC (Enterococcus faecalis [18]) was 2 µg/mL (≈ 5.72 µM). For the same compound, the zone of inhibition at 10 µg/disc (Escherichia coli [19]) was 20 mm, the MIC (Enterococcus faecalis [20]) was 2 µg/mL (≈ 5.72 µM) and the MIC (Staphylococcus aureus [21]) was no more than 1 µg/mL. It also gave a zone of inhibition at 10 µg/disc (Staphylococcus aureus [22]) of 38 mm.

With `NC[C@H]1O[C@H](O[C@H]2[C@H](O)[C@@H](O[C@H]3O[C@H](CO)[C@@H](O)[C@H](N)[C@H]3O)[C@H](N)C[C@@H]2N)[C@H](O)[C@@H](O)[C@@H]1O` [KANAMYCIN] the zone of inhibition at 30 µg/disc (Escherichia coli [23]) was 15 mm, the zone of inhibition at 30 µg/disc (Pseudomonas aeruginosa) was 20 mm and the zone of inhibition at 30 µg/disc (Serratia marcescens) was 45 mm. The zone of inhibition at 30 µg/disc [24] was 40 mm.
